Hits are enriched below; roughly 1.7% of the tested compounds scored in any of these assays.
PLC-beta3 inh: blocks human PLC-beta3 enzyme activity | Q01970 | Purified PLC-beta3, fluorogenic substrate, fluorescence | inhibition, % at 12.2 µM | actives 0.18% (n = 370,000) | AID 720704; in the data active means inhibition above about 11%
PLCg1 inh: blocks human PLC-gamma1 enzyme activity | P19174 | purified PLC-gamma1, fluorogenic substrate, fluorescence | inhibition, % at 12.2 µM | actives 0.84% (n = 370,000) | AID 720700; in the data active means inhibition above about 9.5%
UCH37 DUB inh: blocks the human deubiquitinase UCH37 | AID 588478 | inhibition, % (test concentration not listed) | actives 0.33% (n = 330,000) | purified proteasome/UCH37, Ub-AMC cleavage fluorescence | Q9Y5K5;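 active means mean inhibition over replicate wells above about 20%, limit read from the data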
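Material: human UCH37 enzyme supplied as purified proteasome complex. Measure: % inhibition of Ub-AMC cleavage fluorescence. Medium: pH 7.4 Tris-HCl (50 mM) with ovalbumin, ATP-MgCl2, DTT. Times: 30 min preincubation with enzyme, 25 min cleavage at room temperature. Detection: AMC fluorescence intensity at 355/460 nm.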
Rpn11 inh: Rpn11 (human) deubiquitinase inhibition. AID 588493. O00487. inhibition, % at 20 µM. actives 0.59% (n = 360,000). human 26S proteasome, Ub4-pepOG fluorescence polarization; 20S core pre-blocked with epoxomicin;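 active means inhibition at 20 µM, scaled to each plate's controls, above about 33%, limit read from the data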
Target sequence (O00487 whole entry, looked up): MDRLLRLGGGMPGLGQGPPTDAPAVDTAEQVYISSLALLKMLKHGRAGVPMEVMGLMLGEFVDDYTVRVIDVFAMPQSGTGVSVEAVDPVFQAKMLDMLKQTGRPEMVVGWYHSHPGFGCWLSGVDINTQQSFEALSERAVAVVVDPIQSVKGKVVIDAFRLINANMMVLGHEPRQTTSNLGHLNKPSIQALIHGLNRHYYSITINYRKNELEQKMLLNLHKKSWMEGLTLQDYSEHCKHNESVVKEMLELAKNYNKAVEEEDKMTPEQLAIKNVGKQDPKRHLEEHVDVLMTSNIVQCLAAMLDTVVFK
Rpn11 inh conf: Rpn11 inhibition confirmation, single concentration. shares compounds with Rpn11 inh. purified human 26S proteasome, Ub4-pepOG fluorescence polarization; proteasome pretreated with epoxomicin. inhibition, % at 20 µM. actives 29% (n = 1,900)
MMP-2 counter: blocks human MMP-2, flagging nonselective RPN11 hits; shares compounds with Rpn11 inh; recombinant MMP-2, FRET peptide cleavage fluorescence; inhibition, % at 20 µM; actives 4% (n = 1,900);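 further: human MMP-2 activated beforehand with APMA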
Thrombin inh: counter-screen for RPN11 inhibitors: inhibition of bovine thrombin; shares compounds with Rpn11 inh; bovine thrombin cleavage of Ub4-pepOG, fluorescence polarization; inhibition, % at 20 µM; actives 13% (n = 1,900); AID 602333;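 active means mean inhibition at least 40% at 20 µM, or signal 3 deviations below plate average, so some actives read negative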
Numbers stand for hits; i = inactive; nt = no result shown. Unless noted, no stated cut-off is given here; in the data, active means inhibition above about 40%; inactive means the rest.

SMILES	PLC-beta3 inh	PLCg1 inh	UCH37 DUB inh	Rpn11 inh	Rpn11 inh conf	MMP-2 counter	Thrombin inh
FC(F)(F)c1cccc(C=NNC(=S)NC2CCCCC2)c1	nt	nt	i	nt	nt	nt	nt
O=C(NCCCNCCCNC(=O)c1ccc(C=NO)nc1)c1ccc(C=NO)nc1	nt	nt	i	nt	nt	nt	nt
Cc1ccccc1CC(=O)Nc1ccc(C(=O)N2CCCC2)cc1	i	i	i	38.7	i	i	i
C=CCN1C(=O)C2(C(C(=O)c3ccc(C)o3)=C(O)C(=O)N2CCCN2CCOCC2)c2ccccc21 (stereo not drawn)	i	i	i	i	nt	nt	nt
CCOc1cc(C=NNC(=O)Cn2nc([N+](=O)[O-])cc2C)ccc1OCc1cccc2ccccc12	nt	nt	i	nt	nt	nt	nt
Cc1nc(NC(=O)c2ccco2)sc1-c1csc(Nc2ccc(Cl)cc2)n1	i	i	nt	42	i	i	i
CC(CC(=O)NC1CCCC1)=NNC(=O)Cc1csc(N)n1	nt	nt	i	nt	nt	nt	nt
Cc1[nH]n(-c2ccc(F)cc2)c(=O)c1C=Nc1sc2c(c1C#N)CCCC2	nt	nt	i	nt	nt	nt	nt
Cc1oc(N=Cc2ccc(O)cc2O)c(C#N)c1C	nt	nt	i	nt	nt	nt	nt
Cc1ccsc1C1C(C(=O)O)c2ccccc2C(=O)N1C (stereo not drawn)	i	i	i	145.9	i	i	i
O=[N+]([O-])c1ccc(NN=Cc2cccc3ccccc23)cc1	i	i	i	51.0	i	i	i
O=C(NNC1=Nc2cccc3cccc1c23)c1ccccc1Br	i	i	i	53	i	i	i
O=C(CSc1ncnc2scc(-c3ccccc3)c12)N1CCN(Cc2ccc3c(c2)OCO3)CC1	i	i	i	50	i	i	i
O=C(CCN1C(=O)NC2(CCCC2)C1=O)Nc1ccc(Sc2ccc(Br)cc2)cc1	i	i	nt	i	nt	nt	nt
CCSC1=N/C(=C\c2ccc3c(c2)OCO3)C(=O)S1	i	i	i	41.7	73.6	i	i
O=[N+]([O-])c1cccc(-c2noc3c2-c2nc(Cc4cccc5ccccc45)sc2CC3)c1	i	i	i	i	nt	nt	nt
COCc1cc(=O)n2[nH]c(-c3ccsc3-n3c(C)ccc3C)cc2n1	i	i	i	i	nt	nt	nt
CCOC(=O)C1=C(N)n2c(s/c(=C\c3cccnc3)c2=O)=C(C(=O)OC)C1c1cccnc1 (stereo not drawn)	i	i	nt	35	i	i	i
CC(C)NC(=S)NN=Cc1cc(Br)ccc1O	nt	nt	i	nt	nt	nt	nt
Nc1ccc(-c2nc3ccccc3o2)cc1	i	i	i	40.8	i	i	i
Cc1ccc(C)n1-c1cc([N+](=O)[O-])ccc1-n1ccnc1	i	i	i	i	nt	nt	nt
Cc1nc(S/C(=C/c2ccc(-c3ccc(C(=O)O)cc3)o2)C(=O)O)n[nH]1	i	i	nt	i	nt	nt	nt
CCCCn1c(/N=C/c2ccc(N(C)C)cc2)nc2ccccc21	i	i	nt	52	72	i	59
COc1ccc(C2c3c(ccc4ccccc34)Oc3ncn4nc(CON=Cc5ccccc5)nc4c32)cc1 (stereo not drawn)	nt	nt	i	nt	nt	nt	nt
Cc1ccc(S(=O)(=O)NN=Cc2ccccc2F)cc1[N+](=O)[O-]	nt	nt	i	nt	nt	nt	nt
SMILES	PLC-beta3 inh	PLCg1 inh	UCH37 DUB inh	Rpn11 inh	Rpn11 inh conf	MMP-2 counter	Thrombin inh
Cc1cc(C)nc(NC(C)(C)C(=O)O)n1	i	i	i	71	i	i	i
CC(/C=C/c1ccccc1)=NNC(=O)c1cc([N+](=O)[O-])cc([N+](=O)[O-])c1	nt	nt	i	nt	nt	nt	nt
C#CCOc1ccc(C2C(C#N)=C(N)Oc3cc(O)ccc32)cc1 (stereo not drawn)	i	i	i	52	i	i	i
Cc1ccccc1OCC(=O)N1N=C(C(F)(F)F)CC1(O)C(C)(C)C (stereo not drawn)	i	i	i	152	i	i	i
CCC1CCCCN1CCCNS(=O)(=O)c1ccc2c(c1)oc(=O)n2C (stereo not drawn)	i	i	i	68	i	i	i
CCN(CC)CCOC(=O)c1ccc(N/C=C(/C#N)c2nc(-c3cccc(OC)c3)cs2)cc1	i	i	i	i	nt	nt	nt
CCc1ccc(NC(=O)CS(=O)CC(=O)Nc2ccc(N3CCOCC3)cc2)cc1 (stereo not drawn)	i	i	i	51.7	i	i	i
COc1ccc(NS(=O)(=O)c2cccc(NC(=O)c3ccccn3)c2)cc1	i	i	i	i	nt	nt	nt
